Reference: ChEMBL document CHEMBL3856271, “Bis-Michael Acceptors as Novel Probes to Study the Keap1/Nrf2/ARE Pathway” (J Med Chem, 2016)

What was measured:
Format in all cases: cell-based
[1] = target: T1, Keap1/Nrf2 (Homo sapiens) (UniProt Q16236+Q14145); assay: Inhibition of Keap1-Nrf2 interaction in HEK293T cells assessed as induction of ARE-luciferase gene expression at 1 uM after 24 hrs relative to control; settings: HEK-293T
In short: (§1)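 HEK 293T cells (1 × 105) plated the day before transfection, transiently transfected with 0.1 μg ARE-luc (Nrf2 response element) plasmid by FuGENE6; next day treated with compounds (range 0–100 μM) or sulforaphane 10 μM as positive control for 24 h. Lysates read for luciferase activity; expressed as fold-induction. Cells grown in complete DMEM with 10% FBS, 37 °C, 5% CO2.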

[2] = target: T1, Keap1/Nrf2 (Homo sapiens); assay: Inhibition of Keap1-Nrf2 interaction in HEK293T cells assessed as induction of ARE-luciferase gene expression at 20 uM after 24 hrs relative to control; settings: HEK-293T; in short: as §1
[3] = Toxicity in HEK293T cells assessed as mortality at 100 uM after 24 hrs LDH assay relative to control; settings: human, hek-293t
In short: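 HEK 293T cells cultured in complete DMEM (10% FBS, antibiotics, sodium pyruvate, nonessential amino acids, 2 mM L-glutamine) at 37 °C, 5% CO2. Treated with increasing concentrations of Keap1 ligands for 24 h. Supernatants collected, cells lysed in 1% Triton, and LDH activity measured with buffer containing L(+)-lactic acid and NAD. Mortality reported when over 5%.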

[4] = target: T1, Keap1/Nrf2 (Homo sapiens); assay: Inhibition of Keap1-Nrf2 interaction in HEK293T cells assessed as induction of ARE-luciferase gene expression at 100 uM after 24 hrs relative to control; settings: HEK-293T; in short: as §1

T1 sequence (Q14145 whole entry, looked up): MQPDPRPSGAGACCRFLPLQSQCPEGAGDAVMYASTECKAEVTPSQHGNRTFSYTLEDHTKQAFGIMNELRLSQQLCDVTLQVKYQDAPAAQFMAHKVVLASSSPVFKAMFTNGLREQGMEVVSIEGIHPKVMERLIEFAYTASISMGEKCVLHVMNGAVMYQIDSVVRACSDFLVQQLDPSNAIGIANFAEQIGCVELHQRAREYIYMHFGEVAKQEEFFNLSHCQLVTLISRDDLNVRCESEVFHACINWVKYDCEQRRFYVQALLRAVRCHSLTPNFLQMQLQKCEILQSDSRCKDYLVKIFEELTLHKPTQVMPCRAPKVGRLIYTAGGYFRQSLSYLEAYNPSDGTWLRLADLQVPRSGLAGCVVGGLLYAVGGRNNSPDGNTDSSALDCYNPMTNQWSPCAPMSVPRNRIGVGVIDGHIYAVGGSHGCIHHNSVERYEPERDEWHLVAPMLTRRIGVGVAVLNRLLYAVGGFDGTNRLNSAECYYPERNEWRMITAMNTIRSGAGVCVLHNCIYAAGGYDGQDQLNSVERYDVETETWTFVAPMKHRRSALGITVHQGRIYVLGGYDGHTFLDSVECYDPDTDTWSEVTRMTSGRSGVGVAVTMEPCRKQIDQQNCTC
T1 sequence (Q16236 whole entry, looked up): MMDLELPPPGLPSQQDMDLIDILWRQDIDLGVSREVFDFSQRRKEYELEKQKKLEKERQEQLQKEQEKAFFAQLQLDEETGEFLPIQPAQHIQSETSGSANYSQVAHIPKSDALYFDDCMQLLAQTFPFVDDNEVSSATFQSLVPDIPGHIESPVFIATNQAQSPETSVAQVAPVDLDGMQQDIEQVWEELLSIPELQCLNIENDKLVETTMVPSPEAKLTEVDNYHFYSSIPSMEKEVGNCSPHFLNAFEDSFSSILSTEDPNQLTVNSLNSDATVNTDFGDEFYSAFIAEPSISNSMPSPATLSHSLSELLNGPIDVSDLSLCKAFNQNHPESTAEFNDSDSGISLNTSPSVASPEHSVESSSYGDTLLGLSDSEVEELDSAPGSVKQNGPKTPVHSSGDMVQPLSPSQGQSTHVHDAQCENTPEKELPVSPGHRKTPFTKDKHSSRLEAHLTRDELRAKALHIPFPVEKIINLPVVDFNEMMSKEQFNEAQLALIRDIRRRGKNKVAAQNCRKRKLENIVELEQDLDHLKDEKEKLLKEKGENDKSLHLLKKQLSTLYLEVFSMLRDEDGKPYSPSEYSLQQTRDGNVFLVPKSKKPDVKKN

| Compound | fold change (FC) [1] | fold change (FC) [2] | fold change (FC) [4] | Activity [3] | mortality [3] [%] |
| --- | --- | --- | --- | --- | --- |
| COC(=O)C1=CC2(CC(CCCC3CC4(C=C(C(=O)OC)C3=O)OCCO4)C1=O)OCCO2 (stereo not drawn) | 1 | 1.05 | 30.9 |  | 9 |
| C=CCOC(=O)C1=CC(C)(C)CCC1=O | 1.39 | 4.36 | 94.8 |  | 17 |
| CC1(C)C=C(I)C(=O)CC1 | 1.22 | 1.16 | 17.4 |  |  |
| CC1(C)C=C(CO)C(=O)CC1 | 0.72 | 0.77 | 1.46 |  |  |
| COC(=O)C1=CC(C)(C)CC(CC(F)(F)F)C1=O (stereo not drawn) | 0.54 | 1.54 | 17.9 |  | 11 |
| CC1(C)C=C(COC(=O)C2CC(C)(C)CCC2=O)C(=O)CC1 (stereo not drawn) | 2.98 | 3.79 | 4.02 |  |  |
| COC(=O)C1(C)CC(C)(C)C=CC1=O (stereo not drawn) | 1.47 | 2.43 | 4.56 |  |  |
| COC(=O)C1=CC2(CC(CC3CC4(C=C(C(=O)OC)C3=O)OCCO4)C1=O)OCCO2 (stereo not drawn) | 0.94 | 2.76 | 15.9 |  | 12 |
| CC1(C)C=C(Cl)C(=O)CC1 | 1.33 | 4.42 | 43.4 |  |  |
| CC1(C)C=C(COC(=O)C2=CC(C)(C)CCC2=O)C(=O)CC1 | 2.02 | 3.78 | 121 |  | 15 |
| CC1(C)C=C(C(=O)OC(C)(C)C)C(=O)CC1 | 1.05 | 3.89 | 106 |  | 16 |
| CC1(C)C=C(C(=O)O)C(=O)CC1 | 2 | 3.11 | 29.6 |  |  |
| COC(=O)C1=CC(C)(C)CC(CC2CC(C)(C)C=C(C(=O)OC)C2=O)C1=O (stereo not drawn) | 4.49 | 3.6 | 101 |  | 24 |
| C#CCC1CC(C)(C)C=C(C(=O)OC)C1=O (stereo not drawn) | 1.14 | 1.48 | 34.2 |  | 7 |

The next lines start with results.

| fold change (FC) [1] | fold change (FC) [2] | fold change (FC) [4] | Compound | Activity [3] | mortality [3] [%] |
| --- | --- | --- | --- | --- | --- |
| 15.2 |  |  | COC(=O)C1=CC(C)(C)CC(C/C=C/CC2CC(C)(C)C=C(C(=O)OC)C2=O)C1=O (stereo not drawn) |  |  |
| 1.15 | 2 | 64.7 | CCCCCCC1CC(C)(C)C=C(C(=O)OC)C1=O (stereo not drawn) | Non-Toxic |  |
| 1.35 | 3.39 | 10.3 | COC(=O)C1=CC(C)(C)C=CC1=O |  |  |
| 0.98 | 2.49 |  | COC(=O)C1=CC2(CC(C)C1=O)OCCO2 (stereo not drawn) | Non-Toxic |  |
| 8.23 |  |  | COC(=O)C1=CC(C)(C)CC(CCCCC2CC(C)(C)C=C(C(=O)OC)C2=O)C1=O (stereo not drawn) |  |  |
| 1.17 | 2.75 | 4.6 | COC(=O)C1=CC(C)(C)CC(C)C1=O (stereo not drawn) | Non-Toxic |  |
| 0.68 | 1.24 | 5.96 | COC(=O)CCC1CC(C)(C)C=C(C(=O)OC)C1=O (stereo not drawn) |  |  |
| 0.65 | 2 | 1.75 | COC(=O)C1=CC(C)(C)CC(CC(=O)OC(C)(C)C)C1=O (stereo not drawn) |  |  |
| 4.71 | 248 |  | COC(=O)C1=CC(C)(C)CC(CCCC2CC(C)(C)C=C(C(=O)OC)C2=O)C1=O (stereo not drawn) |  |  |
| 0.49 | 2.2 | 8.71 | COC(=O)C1=CC(C)(C)CC(CC(C)=O)C1=O (stereo not drawn) |  |  |
| 1.03 | 2.22 | 17.1 | COC(=O)C1=CC(C)(C)CC(CC#N)C1=O (stereo not drawn) |  |  |
| 52.5 |  |  | COC(=O)C1=CC(C)(C)CC(CC#CCC2CC(C)(C)C=C(C(=O)OC)C2=O)C1=O (stereo not drawn) |  |  |
| 1.36 | 6.46 | 50.6 | COC(=O)C1=CC(C)(C)CCC1=O | Non-Toxic |  |
| 1.34 | 2.05 | 25.3 | C=CCC1CC(C)(C)C=C(C(=O)OC)C1=O (stereo not drawn) | Non-Toxic |  |
| 1.05 | 3.2 | 41.9 | COC(=O)C1CC(C)(C)C=CC1=O (stereo not drawn) |  |  |
| 1.4 | 2.19 | 20.2 | CCCCCCC1CC2(C=C(C(=O)OC)C1=O)OCCO2 (stereo not drawn) | Non-Toxic |  |
| 1 | 1.85 | 1.29 | COC(=O)C1=CC(C)(C)CCC1O (stereo not drawn) |  |  |
| 0.95 | 0.92 | 48.5 | COC(=O)C1=CC(C)(C)CC(Cc2ccccc2)C1=O (stereo not drawn) | Non-Toxic |  |
